Assay results reported in the M2OR odorant receptor database.

Experiments:
Conditions in all cases: stereoisomer not certain
OR2M5 G255A = test system: OR2M5 G255A
How it was run: (§1)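 Each receptor–molecule pair is labelled responsive or non-responsive (inactive) according to whether the original authors judged the measured signal statistically different from baseline. The data were taken from the main text and supplementary material of published papers and checked for typos and inconsistencies. Assay methods differed by source, with transient luciferase assays in mammalian cell lines being common.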

OR2M5 L273M = test system: OR2M5 L273M
Sequence of OR2M5 L273M (as listed by the source, stated change not applied): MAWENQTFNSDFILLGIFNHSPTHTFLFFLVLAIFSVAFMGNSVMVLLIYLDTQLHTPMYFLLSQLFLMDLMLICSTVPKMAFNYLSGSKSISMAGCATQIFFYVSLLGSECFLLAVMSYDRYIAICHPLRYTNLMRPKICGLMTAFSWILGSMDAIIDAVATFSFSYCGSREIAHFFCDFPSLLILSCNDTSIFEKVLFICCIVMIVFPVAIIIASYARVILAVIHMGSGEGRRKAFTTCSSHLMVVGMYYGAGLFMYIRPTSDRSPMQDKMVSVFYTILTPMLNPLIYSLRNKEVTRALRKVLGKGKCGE
How it was run: as §1

OR2M5 M154T = test system: OR2M5 M154T
Sequence of OR2M5 M154T (as listed by the source, stated change not applied): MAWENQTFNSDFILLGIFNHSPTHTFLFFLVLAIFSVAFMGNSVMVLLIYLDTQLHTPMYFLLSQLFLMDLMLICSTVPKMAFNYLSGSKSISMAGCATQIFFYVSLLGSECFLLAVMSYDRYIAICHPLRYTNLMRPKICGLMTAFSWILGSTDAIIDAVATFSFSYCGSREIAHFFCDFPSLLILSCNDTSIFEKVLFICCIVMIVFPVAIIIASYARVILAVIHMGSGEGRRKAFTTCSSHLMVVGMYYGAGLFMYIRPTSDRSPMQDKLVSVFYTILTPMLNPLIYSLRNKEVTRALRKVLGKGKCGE
How it was run: as §1

OR2M5 S119A = test system: OR2M5 S119A
Sequence of OR2M5 S119A (as listed by the source, stated change not applied): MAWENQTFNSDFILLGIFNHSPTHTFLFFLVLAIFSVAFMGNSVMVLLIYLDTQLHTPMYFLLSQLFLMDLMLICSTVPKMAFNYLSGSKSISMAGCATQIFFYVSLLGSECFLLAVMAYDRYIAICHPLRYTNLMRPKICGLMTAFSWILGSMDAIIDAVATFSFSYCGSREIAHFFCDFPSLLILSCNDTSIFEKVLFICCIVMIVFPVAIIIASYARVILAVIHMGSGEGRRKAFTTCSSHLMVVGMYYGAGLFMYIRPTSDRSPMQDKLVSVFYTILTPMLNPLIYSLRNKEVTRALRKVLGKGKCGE
How it was run: as §1

[1] = test system: OR2M5 V105T A156G A160V G255A
How it was run: as §1

[2] = test system: OR2M5 V105T A156G G255A L273M
How it was run: as §1

OR2M5 V105T A156G G255A = test system: OR2M5 V105T A156G G255A
How it was run: as §1

[3] = test system: OR2M5 V105T A156G V198I G255A
How it was run: as §1

OR2M5 V105T A156G = test system: OR2M5 V105T A156G
How it was run: as §1

OR2M5 V105T G255H = test system: OR2M5 V105T G255H
How it was run: as §1

Measured: odorant receptor agonist call;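 further: active if original authors judged signal statistically different from baseline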

Sequence of OR2M5 G255A (as listed by the source, stated change not applied): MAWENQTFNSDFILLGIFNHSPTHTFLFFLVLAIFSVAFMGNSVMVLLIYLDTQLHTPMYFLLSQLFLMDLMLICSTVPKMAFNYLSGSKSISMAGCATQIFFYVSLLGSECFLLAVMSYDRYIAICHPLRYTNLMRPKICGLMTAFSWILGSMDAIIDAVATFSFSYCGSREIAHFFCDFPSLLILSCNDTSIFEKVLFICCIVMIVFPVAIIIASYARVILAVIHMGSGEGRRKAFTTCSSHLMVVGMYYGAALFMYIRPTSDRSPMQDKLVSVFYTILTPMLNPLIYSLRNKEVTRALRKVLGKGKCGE

CCC(S)C(C)CO (stereo not given)
inactive: OR2M5 G255A | OR2M5 L273M | OR2M5 M154T | OR2M5 S119A | [1] | [2] | OR2M5 V105T A156G G255A | [3] | OR2M5 V105T A156G | OR2M5 V105T G255H
